Experimental data reported in ChEMBL document CHEMBL4312027, “Synthesis, characterization, and biological activity of a triphenylphosphonium-containing imidazolium salt against select bladder cancer cell lines” (Eur J Med Chem, 2020).
Activity calls are given as the source filed them. No cut-off for these calls is given here.

What was measured:
RPMI-8226 = assay: Growth inhibition of human RPMI8226 cells assessed as growth percent at 10 uM incubated for 48 hrs by sulforhodamine B assay relative to control; assay type: functional; settings: RPMI-8226, 48 h, read-out: Activity
TK-10 = assay: Growth inhibition of human TK10 cells assessed as growth percent at 10 uM incubated for 48 hrs by sulforhodamine B assay relative to control; assay type: functional; settings: TK-10, 48 h, read-out: Activity
RT-112 [1] = assay: Growth inhibition of human RT112 cells at 500 uM measured after 1 hr by Celltiter-Glo luminescent cell viability assay relative to control; assay type: functional; settings: RT-112, 1 h, read-out: GI
In short: (§1)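 Cells seeded 10000/well, 24 h, then exposed in ATCC-recommended medium to 62.5–2000 μM (two-fold steps) or vehicle for the set time (5–60 min), then normal medium. After 24 h, plates equilibrated 30 min at room temperature, CellTiter-Glo added, 2 min at room temperature, luminescence read. Survival relative to vehicle control; quadruplicate.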

NCI-H226 = assay: Growth inhibition of human NCI-H226 cells assessed as growth percent at 10 uM incubated for 48 hrs by sulforhodamine B assay relative to control; assay type: functional; settings: NCI-H226, 48 h, read-out: Activity
OVCAR-4 = assay: Growth inhibition of human OVCAR4 cells assessed as growth percent at 10 uM incubated for 48 hrs by sulforhodamine B assay relative to control; assay type: functional; settings: OVCAR-4, 48 h, read-out: Activity
SR = assay: Growth inhibition of human SR cells assessed as growth percent at 10 uM incubated for 48 hrs by sulforhodamine B assay relative to control; assay type: functional; settings: read-out: Activity
RT-4 [2] = assay: Growth inhibition of human RT4 cells measured after 1 hr by Celltiter-Glo luminescent cell viability assay; assay type: functional; settings: RT-4, 1 h; in short: as §1
[3] = Solubility of compound in water; assay type: physicochemical
UMUC3 = assay: Cell cycle arrest in human UM-UC-3 cells assessed as increase in cell accumulation at sub-G1 phase at 250 to 500 uM incubated for 1 hr measured after culturing in normal medium for 24 hrs by propidium iodide/RNase staining based FACScan flow cytometry analysis; assay type: functional
In short: (§2)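 Seeded at 300,000 cells/well in triplicate per treatment; 24 h later exposed to 250 or 500 μM or vehicle for 1 h. After 24 h in normal media, media plus cells were collected, washed, fixed in cold 70% ethanol (4 °C, 30 min), treated with phosphate citric acid buffer, stained with PI/RNase and gated for sub-G1 by flow cytometry.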

OVCAR-5 = assay: Growth inhibition of human OVCAR5 cells assessed as growth percent at 10 uM incubated for 48 hrs by sulforhodamine B assay relative to control; assay type: functional; settings: OVCAR-5, 48 h, read-out: Activity
OVCAR-3 = assay: Growth inhibition of human OVCAR3 cells assessed as growth percent at 10 uM incubated for 48 hrs by sulforhodamine B assay relative to control; assay type: functional; settings: OVCAR-3, 48 h, read-out: Activity
HT-29 = assay: Growth inhibition of human HT-29 cells assessed as growth percent at 10 uM incubated for 48 hrs by sulforhodamine B assay relative to control; assay type: functional; settings: HT-29, 48 h, read-out: Activity
UACC-257 = assay: Growth inhibition of human UACC257 cells assessed as growth percent at 10 uM incubated for 48 hrs by sulforhodamine B assay relative to control; assay type: functional; settings: UACC-257, 48 h, read-out: Activity
RT-112 [4] = assay: Growth inhibition of human RT112 cells measured after 1 hr by Celltiter-Glo luminescent cell viability assay; assay type: functional; settings: RT-112, 1 h; in short: as §1
J82 = assay: Cell cycle arrest in human J82 cells assessed as increase in cell accumulation at sub-G1 phase at 250 to 500 uM incubated for 1 hr measured after culturing in normal medium for 24 hrs by propidium iodide/RNase staining based FACScan flow cytometry analysis; assay type: functional; in short: as §2
TCC-SUP = assay: Growth inhibition of human TCCSUP cells measured after 1 hr by Celltiter-Glo luminescent cell viability assay; assay type: functional; in short: as §1
HL-60(TB) = assay: Growth inhibition of human HL-60(TB) cells assessed as growth percent at 10 uM incubated for 48 hrs by sulforhodamine B assay relative to control; assay type: functional; settings: HL-60, 48 h, read-out: Activity
BT-549 = assay: Growth inhibition of human BT549 cells assessed as growth percent at 10 uM incubated for 48 hrs by sulforhodamine B assay relative to control; assay type: functional; settings: BT-549, 48 h, read-out: Activity
RT-112 [5] = assay: Cell cycle arrest in human RT112 cells assessed as cell accumulation at sub-G1 phase at 500 uM incubated for 1 hr measured after culturing in normal medium for 24 hrs by propidium iodide/RNase staining based FACScan flow cytometry analysis; assay type: functional; in short: as §2
RT-4 [6] = assay: Growth inhibition of human RT4 cells at 500 uM measured after 1 hr by Celltiter-Glo luminescent cell viability assay relative to control; assay type: functional; settings: RT-4, 1 h, read-out: GI; in short: as §1
[7] = Toxicity in anesthetized female mouse model assessed as fibrosis at 750 to 1500 uM administered via intravesical instillation after bladder evacuation treated for 1 hr followed by repetition of the treatment after 24 hrs and measured at 24 hrs after final treatment; settings: in vivo, other
In short: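 Female mice anesthetized, 1–3% isoflurane. Bladder evacuated, then 100 μL of 750 or 1500 μM in 10% DMSO/PBS (or vehicle) instilled by 24G angiocatheter. Catheter left in place for a 1 h dwell. Repeated after 24 h; mice sacrificed 24 h after final dose. Bladder histology read for urothelial height and layers.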

HOP-92 = assay: Growth inhibition of human HOP92 cells assessed as growth percent at 10 uM incubated for 48 hrs by sulforhodamine B assay relative to control; assay type: functional; settings: HOP-92, 48 h, read-out: Activity

Work on `[Br-].[Br-].c1ccc([P+](CCCc2n(Cc3ccc4ccccc4c3)c3ccccc3[n+]2Cc2ccc3ccccc3c2)(c2ccccc2)c2ccccc2)cc1` yielded a growth at 10 µM (RPMI-8226) of 6.9%, a growth at 10 µM (TK-10) of 89.2% and an inhibition of growth at 500 µM (RT-112 [1]) of 100%. The growth at 10 µM (NCI-H226) was 83.5%, the growth at 10 µM (OVCAR-4) was 74.4% and the growth at 10 µM (SR) was 30.8%. For the same compound, the GI50 (RT-4 [2]) was 150 µM, the solubility [3] was 8000 µg/mL and the Activity (UMUC3) was “Active”. For the same compound, the growth at 10 µM (OVCAR-5) was 60.1%, the growth at 10 µM (OVCAR-3) was 75.8% and the growth at 10 µM (HT-29) was 23.9%. For the same compound, the growth at 10 µM (UACC-257) was 84%, the GI50 (RT-112 [4]) was 200 µM and the Activity (J82) was “Active”. For the same compound, the GI50 (TCC-SUP) was 240 µM, the growth at 10 µM (HL-60(TB)) was 22.6% and the growth at 10 µM (BT-549) was 68.1%. For the same compound, the Activity (RT-112 [5]) was “inactive”, the inhibition of growth at 500 µM (RT-4 [6]) was 100% and the Activity [7] was “Non-Toxic”. For the same compound, the growth at 10 µM (HOP-92) was 46.3%.
